# According to the RNAGym collection of RNA variant scans (doi:10.1126/science.aae0568):
# This sample holds only a part of the variants without activity.
# B1: tRNA (parent)
# chain: GUUCCGUUGGCGUAAUGGUAACGCGUCUCCCUCCUAAGGAGAAGACUGCGGGUUCGAGUCCCGUACGGAACG
# Variants of: B1
# Assay: yeast fitness relative to wild type (ratio to wild type); higher = fitter; tRNA-Arg(CCU), competitive growth, 37 C, YPD
# In short: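 Changes in genotype frequencies gave Darwinian fitness relative to wild type. Frequencies were read by 100-nucleotide paired-end sequencing of gene amplicons before and after pooled Saccharomyces cerevisiae strains, carrying tRNA-Arg(CCU) gene variants at the native locus, were competed in YPD at 37°C for 24 hours in six replicates. A genotype was kept only with ≥ 100 starting reads, and estimates < 0.5 were set to 0.5.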
row,Variant,yeast fitness
1,GUUCCGUUGGCGUAAUGGUAACGCGUCUCCAUCCUAAGGAGAAGACUGGGGGUUCGAGUCCCGUACGGAACG,0.64
2,GUUCCGUUGGCGUAAUGGUAACGCGUCUCCAUCCUAAGGAGAAGACUGCGGGUUCGAGUCCAGUACGGAACG,0.6
3,GUUCCGUUGGCGUAAUGGUAACGCGUCUCCAUCCUAAGGAGAAGUCUGCGGGUUCGAGUCCCGUACGGAUCG,0.789
4,GUUCCGUUGGCGUAAUGGUAACGCGUCUCCAUCCUAAGGAGAAGACUGGGGGUUCCAGUCCCGUACGGAUCG,≤ 0.5
5,GUUCCGUUGGCGUAAUGGUAACGCGUCUCCAUCCUAAGAAGAAGACUACGGGUUCGAGUCUCGUCCGGAACG,0.5
6,GUUCCGUUGGCGUAAUGGUAACGCGUCUCCAUCCUAAGGAGAAGACUGCCGGUUCGAGUCCCGUACGGAACG,0.566
7,GUUCCGUUGGCGUAAUGGUAACGCGUCUCCAUUCUAAGGAAAAGACUGCGGGUUCGAGUCCAGUACGGAACG,≤ 0.5
8,GUUCCGUUGGCGUAAUGGUAACGCGUCUCCAUCCUAAGGAGAUGACUGCGGGUUCGAGUCCCGUACGUAACG,0.72
9,GUUCCGUUGGCGUAAUGGUAACGCGUCUCCAUCCUAAAGAGAAGAUUGCGGGUUCGAGUCCCGUACGGUACG,≤ 0.5
10,GUUCCGUUGGCGUAAUGGUAACGCGUCUCCAUCGUAAGGAGAAGACUGCGGGUUCGAGUCCCGUACGGAACG,≤ 0.5
11,GUUCCGUUGGCGUAAUGGUAACGCGUCUCCAUCUUAAGGAGAAGACUGCGGGUUCGAGUCCCGUACGGAACG,0.555
12,GUUCCGUUGGCGUAAUGGUAACGCGUCUCCAUUCUAAGGAGAAGACUGCGGGUUGGAGUCCCGUACGGAACG,≤ 0.5
13,GUUCCGUUGGCGUAAUGGUAACGCGUCUCCAUCCUAAGGAGAAGAUUGCGGGUUCGAGUCCCGUACUGAACG,0.684
14,GUUCCGUUGGCGUAAUGGUAACGCGUCUCCAUCCUAAGGAGAAGACUGCGGGUUCGAGUACCGUUCGGAACG,0.619
15,GUUCCGUUGGCGUAAUGGUAACGCGUCUCCAUCCUAAGGAGAAGACUGCGGGUUCGCGUCCCGUACGGAACG,0.544
16,GUUCCGUUGGCGUAAUGGUAACGCGUCUCCAUCCUAAGGAGAAGACUGCGGGUUCGGGUCCCGUACGGAACG,0.777
17,GUUCCGUUGGCGUAAUGGUAACGCGUCUCCAUCCUAACGAGACGAGUGCGGGUUCGAGUCCCGUACGGAACG,0.672
18,GUUCCGUUGGCGUAAUGGUAACGCGUCUCCAUUCUAAGGACAAGACCGCGGGUUCGAGUCCCGUACCGAACG,≤ 0.5
19,GUUCCGUUGGCGUAAUGGUAACGCGUCUCCAUCCUAAGCAGAAGACUGCGGGUUCGAGUCCCGUAUGGAACG,≤ 0.5

row,Variant,yeast fitness
1,GUUCCGUUGGCGUAAUGGUAACGCGUCUCCAUCCUAAGGAGAAGACUGCGGGUUCGAGUCCCGUAGGGAACG,0.615
2,GUUCCGUUGGCGUAAUGGUAACGCGUCUCCAUCGUAAGGAGACGACUGCGGGUUCGAGUCUCGUACGGAACG,≤ 0.5
3,GUUCCGUUGGCGUAAUGGUAACGCGUCUCCAUGCUAAGGAGAAGGCUACGGGUUCGAGUCCCGUACGGAACG,≤ 0.5
4,GUUCCGUUGGCGUAAUGGUAACGCGUCUCCAUCCUAAGGAGAAGACUGCGGGUUCGAGUCCCGUCCAGAACG,≤ 0.5
5,GUUCCGUUGGCGUAAUGGUAACGCGUCUCCAUCCUAAGAAGAAGACAGCGGGUUCGAGUCCCGUACGCAACG,≤ 0.5
6,GUUCCGUUGGCGUAAUGGUAACGCGUCUCCAUCCUAAGGAGAAAACUGCGGGUUGGAGUCCCGUACGGAGCG,≤ 0.5
7,GUUCCGUUGGCGUAAUGGUAACGCGUCUCCAUCCUAAGGAGAACACUGCGGGUUCGAGUCCCAUACGGAACG,≤ 0.5
8,GUUCCGUUGGCGUAAUGGUAACGCGUCUCCAUCCUAAGGAGAAGAUUGCGGGUUCGAGUCCCGUACGGAACG,0.947
9,GUUCCGUUGGCGUAAUGGUAACGCGUCUCCAUCCUAACGAGAAAACUGCGGGUUCGAGUCCCGUGCGGAACG,0.534
10,GUUCCGUUGGCGUAAUGGUAACGCGUCUCCAUCCUAAGGAGAAGUCUGCGGGUUCGAGUCCCGUACGGAACG,1.02
11,GUUCCGUUGGCGUAAUGGUAACGCGUCUCCAUCCUAAGGAGAAGCCUGCGGGUUCGAGUCCUAGACGGAACG,≤ 0.5
12,GUUCCGUUGGCGUAAUGGUAACGCGUCUCCAUCCUAAGGAGAUGACUGCGGGUUCGAGUCCCAUACGGACCG,≤ 0.5
13,GUUCCGUUGGCGUAAUGGUAACGCGUCUCCAUCCUAAGGAGAAGACUACGGGUUCGAGUCCCGUAUGGAACG,0.646
14,GUUCCGUUGGCGUAAUGGUAACGCGUCUCCAUCCUAAGGAGAAAACUGCGGGUUCGGGUCCCGUCCGGAUCG,≤ 0.5
15,GUUCCGUUGGCGUAAUGGUAACGCGUCUCCAUCCUAAGGAGAAGACUGCGGGUUCGAGUCCCGUUCGGAACG,0.725
16,GUUCCGUUGGCGUAAUGGUAACGCGUCUCCAUCCUAAGGAGAAGACUGCGAGUUCGAGUCCCGUACGGAACG,0.603
17,GUUCCGUUGGCGUAAUGGUAACGCGUCUCCAUCUUAAGGAGAAGACUGCGGGUUCGAGUCGCGUACGGAACG,0.609
18,GUUCCGUUGGCGUAAUGGUAACGCGUCUCCAUCCUAAGGAGAAGACUGCGGGUUCGAGUGCCGUACGGAACG,0.516
19,GUUCCGUUGGCGUAAUGGUAACGCGUCUCCAUGCUAAGGAGAAGACUGCGGGUUCGAGUCCCGUACGGAACG,0.569
